# Test system: HEK-293T
# Test: Multiplex assay against HEK293T;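 as to Population Tubulin-Different-Phenotype (%): share of the cells with healthy nuclei that show this phenotype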
# Type: toxicity, cell-based
# Conditions: human
# Outline: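 Cells were classed with CellPathfinder machine-learning gating, first as Hoechst high-intensity objects or normal cells, then (normal cells) as healthy, pyknosed or fragmented nuclei, and finally (pyknosed cells) as mitotic or apoptotic. Staining of live cells at seeding used Hoechst33342, BioTracker Green Microtubule Cytoskeleton Dye, MitoTracker Red and Annexin V Alexa Fluor 680, with imaging on a CQ1 microscope at 37°C and 5% CO2 after compound addition. Tubulin, mitochondrial-mass and membrane-permeability phenotypes are per cents of healthy-nucleus cells.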
# [1] = 12 h, 1 µM, compound concentration 1 uM, replicate 1
# [2] = 12 h, 1 µM, compound concentration 1 uM, replicate 2
# [3] = 12 h, 10 µM, compound concentration 10 uM, replicate 1
# [4] = 12 h, 10 µM, compound concentration 10 uM, replicate 2
# [5] = 24 h, 1 µM, compound concentration 1 uM, replicate 1
# [6] = 24 h, 1 µM, compound concentration 1 uM, replicate 2
# [7] = 24 h, 10 µM, compound concentration 10 uM, replicate 1
# [8] = 24 h, 10 µM, compound concentration 10 uM, replicate 2
# [9] = 48 h, 1 µM, compound concentration 1 uM, replicate 1
# [10] = 48 h, 1 µM, compound concentration 1 uM, replicate 2
# [11] = 48 h, 10 µM, compound concentration 10 uM, replicate 1
# [12] = 48 h, 10 µM, compound concentration 10 uM, replicate 2
compound,measurement,setting,value
CCn1c(=O)c(-c2ccc(-c3cncs3)cc2Cl)cc2cnc(Nc3ccc(N4CCN(C)CC4)cc3)nc21,Population Apoptotic (%),[1],34%
same,Population Fragmented Nuclei (%),[1],7%
same,Population Healthy Nuclei (%),[1],46%
same,Population Hoechst High Intensity Objects (%),[1],14%
same,Population Membrane Permeable-Phenotype (%),[1],2%
same,Population Mitochondria Different-Phenotype (%),[1],79%
same,Population Mitotic Cells (%),[1],65%
same,Population Normal (%),[1],85%
same,Population Pyknosed Nuclei (%),[1],46%
same,Population Tubulin-Different-Phenotype (%),[1],55%
same,Total Cell Count,[1],232
same,Population Apoptotic (%),[2],10%
same,Population Fragmented Nuclei (%),[2],5%
same,Population Healthy Nuclei (%),[2],48%
same,Population Hoechst High Intensity Objects (%),[2],2%
same,Population Membrane Permeable-Phenotype (%),[2],9%
same,Population Mitochondria Different-Phenotype (%),[2],13%
same,Population Mitotic Cells (%),[2],89%
same,Population Normal (%),[2],97%
same,Population Pyknosed Nuclei (%),[2],45%
same,Population Tubulin-Different-Phenotype (%),[2],18%
same,Total Cell Count,[2],288
same,Population Apoptotic (%),[3],52%
same,Population Fragmented Nuclei (%),[3],47%
same,Population Healthy Nuclei (%),[3],21%
same,Population Hoechst High Intensity Objects (%),[3],62%
same,Population Membrane Permeable-Phenotype (%),[3],5%
same,Population Mitochondria Different-Phenotype (%),[3],93%
same,Population Mitotic Cells (%),[3],47%
same,Population Normal (%),[3],37%
same,Population Pyknosed Nuclei (%),[3],30%
same,Population Tubulin-Different-Phenotype (%),[3],93%
same,Total Cell Count,[3],1090
same,Population Apoptotic (%),[4],15%
same,Population Fragmented Nuclei (%),[4],7%
same,Population Healthy Nuclei (%),[4],55%
same,Population Hoechst High Intensity Objects (%),[4],4%
same,Population Membrane Permeable-Phenotype (%),[4],20%
same,Population Mitochondria Different-Phenotype (%),[4],16%
same,Population Mitotic Cells (%),[4],84%
same,Population Normal (%),[4],95%
same,Population Pyknosed Nuclei (%),[4],37%
same,Population Tubulin-Different-Phenotype (%),[4],38%
same,Total Cell Count,[4],174
same,Population Apoptotic (%),[5],57%
same,Population Fragmented Nuclei (%),[5],11%
same,Population Healthy Nuclei (%),[5],42%
same,Population Hoechst High Intensity Objects (%),[5],14%
same,Population Membrane Permeable-Phenotype (%),[5],2%
same,Population Mitochondria Different-Phenotype (%),[5],55%
same,Population Mitotic Cells (%),[5],42%
same,Population Normal (%),[5],85%
same,Population Pyknosed Nuclei (%),[5],45%
same,Population Tubulin-Different-Phenotype (%),[5],45%
same,Total Cell Count,[5],233
same,Population Apoptotic (%),[6],12%
same,Population Fragmented Nuclei (%),[6],4%
same,Population Healthy Nuclei (%),[6],65%
same,Population Hoechst High Intensity Objects (%),[6],1%
same,Population Membrane Permeable-Phenotype (%),[6],8%
same,Population Mitochondria Different-Phenotype (%),[6],15%
same,Population Mitotic Cells (%),[6],87%
same,Population Normal (%),[6],98%
same,Population Pyknosed Nuclei (%),[6],29%
same,Population Tubulin-Different-Phenotype (%),[6],31%
same,Total Cell Count,[6],358
same,Population Apoptotic (%),[7],59%
same,Population Fragmented Nuclei (%),[7],59%
same,Population Healthy Nuclei (%),[7],8%
same,Population Hoechst High Intensity Objects (%),[7],71%
same,Population Membrane Permeable-Phenotype (%),[7],0%
same,Population Mitochondria Different-Phenotype (%),[7],92%
same,Population Mitotic Cells (%),[7],40%
same,Population Normal (%),[7],28%
same,Population Pyknosed Nuclei (%),[7],31%
same,Population Tubulin-Different-Phenotype (%),[7],97%
same,Total Cell Count,[7],1552
same,Population Apoptotic (%),[8],30%
same,Population Fragmented Nuclei (%),[8],11%
same,Population Healthy Nuclei (%),[8],57%
same,Population Hoechst High Intensity Objects (%),[8],4%
same,Population Membrane Permeable-Phenotype (%),[8],15%
same,Population Mitochondria Different-Phenotype (%),[8],39%
same,Population Mitotic Cells (%),[8],69%
same,Population Normal (%),[8],95%
same,Population Tubulin-Different-Phenotype (%),[8],64%
same,Total Cell Count,[8],177
same,Population Apoptotic (%),[9],50%
same,Population Fragmented Nuclei (%),[9],14%
same,Population Healthy Nuclei (%),[9],57%
same,Population Hoechst High Intensity Objects (%),[9],13%
same,Population Membrane Permeable-Phenotype (%),[9],3%
same,Population Mitochondria Different-Phenotype (%),[9],33%
same,Population Mitotic Cells (%),[9],49%
same,Population Normal (%),[9],86%
same,Population Pyknosed Nuclei (%),[9],28%
same,Population Tubulin-Different-Phenotype (%),[9],36%
same,Total Cell Count,[9],308
same,Population Apoptotic (%),[10],11%
same,Population Fragmented Nuclei (%),[10],6%
same,Population Healthy Nuclei (%),[10],80%
same,Population Hoechst High Intensity Objects (%),[10],3%
same,Population Membrane Permeable-Phenotype (%),[10],7%
same,Population Mitochondria Different-Phenotype (%),[10],4%
same,Population Mitotic Cells (%),[10],88%
same,Population Normal (%),[10],96%
same,Population Pyknosed Nuclei (%),[10],13%
same,Population Tubulin-Different-Phenotype (%),[10],29%
same,Total Cell Count,[10],591
same,Population Apoptotic (%),[11],64%
same,Population Fragmented Nuclei (%),[11],72%
same,Population Healthy Nuclei (%),[11],6%
same,Population Hoechst High Intensity Objects (%),[11],74%
same,Population Membrane Permeable-Phenotype (%),[11],0%
same,Population Mitochondria Different-Phenotype (%),[11],84%
same,Population Mitotic Cells (%),[11],35%
same,Population Normal (%),[11],25%
same,Population Pyknosed Nuclei (%),[11],20%
same,Population Tubulin-Different-Phenotype (%),[11],75%
same,Total Cell Count,[11],1798
same,Population Apoptotic (%),[12],36%
same,Population Fragmented Nuclei (%),[12],8%
same,Population Healthy Nuclei (%),[12],70%
same,Population Hoechst High Intensity Objects (%),[12],4%
same,Population Membrane Permeable-Phenotype (%),[12],9%
same,Population Mitochondria Different-Phenotype (%),[12],25%
same,Population Mitotic Cells (%),[12],63%
same,Population Normal (%),[12],95%
same,Population Tubulin-Different-Phenotype (%),[12],63%
same,Total Cell Count,[12],238

# — ChEMBL document CHEMBL4689842, “EUbOPEN Chemogenomics Library wave 1” (2021)
